Data from ChEMBL document CHEMBL4339190, “2,6-Disubstituted imidazo[2,1-b][1,3,4]thiadiazole derivatives as potent staphylococcal biofilm inhibitors” (Eur J Med Chem, 2019).
Active and inactive are the calls of the source. The calls are words filed in the database; no cut-off is given here.

Experiments:
[1] = tested on: Staphylococcus epidermidis; experiment: Antibiofilm activity against Staphylococcus epidermidis ATCC 12228 incubated for 24 hrs by crystal violet-staining based assay; format: functional
Outline: (§1)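 Biofilm prevention: 0.5 McFarland inoculum (2.5 µL) in 100 µL TSB with 2% w/v glucose, compound present from the start over 100–0.1 µg/mL, 37 °C 24 h. Washed with PBS, stained 0.1% w/v crystal violet 30 min, eluted with 33% v/v acetic acid, read at 570 nm. BIC50 (50% inhibition versus untreated control) derived by linear regression; triplicate, repeated at least twice.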

Staphylococcus aureus [2] = experiment: Antimicrobial activity against Staphylococcus aureus ATCC 25923 assessed as growth inhibition of planktonic forms incubated for 24 hrs; format: organism-based; details: in vitro
Outline: (§2)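 Broth microdilution in tryptic soy broth. Two-fold series 100 to 0.75 μg/mL made from a 1 mg/mL stock in 0.9% NaCl. Inoculum ~10⁶ cfu/mL taken from a 24 h culture, 37 °C 24 h.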

Pseudomonas aeruginosa [3] = experiment: Antibiofilm activity against Pseudomonas aeruginosa ATCC 15442 assessed as inhibition of biofilm formation at 100 ug/ml incubated for 24 hrs by crystal violet-staining based assay; format: functional; details: ATCC 15442, 24 h
Staphylococcus aureus [4] = experiment: Antibiofilm activity against Staphylococcus aureus ATCC 25923 assessed as inhibition of biofilm formation at 100 ug/ml incubated for 24 hrs by crystal violet-staining based assay; format: functional; details: ATCC 25923, 24 h
Pseudomonas aeruginosa [5] = experiment: Antimicrobial activity against Pseudomonas aeruginosa ATCC 15442 assessed as growth inhibition of planktonic forms incubated for 24 hrs; format: organism-based; details: in vitro; outline: as §2
Escherichia coli [6] = experiment: Antimicrobial activity against Escherichia coli ATCC 25922 assessed as growth inhibition of planktonic forms incubated for 24 hrs; format: organism-based; details: in vitro; outline: as §2
[7] = tested on: Staphylococcus epidermidis; experiment: Antimicrobial activity against Staphylococcus epidermidis ATCC 12228 assessed as growth inhibition of planktonic forms incubated for 24 hrs; format: organism-based; details: in vitro; outline: as §2
Staphylococcus aureus [8] = experiment: Antibiofilm activity against Staphylococcus aureus ATCC 6538 assessed as inhibition of biofilm formation at 100 ug/ml incubated for 24 hrs by crystal violet-staining based assay; format: functional; details: ATCC 6538, 24 h
Escherichia coli [9] = experiment: Antibiofilm activity against Escherichia coli ATCC 25922 assessed as inhibition of biofilm formation at 100 ug/ml incubated for 24 hrs by crystal violet-staining based assay; format: functional; details: ATCC 25922, 24 h
Staphylococcus aureus [10] = experiment: Antimicrobial activity against Staphylococcus aureus ATCC 6538 assessed as growth inhibition of planktonic forms incubated for 24 hrs; format: organism-based; details: in vitro; outline: as §2
Bacteria = experiment: Inhibition of recombinant bacterial SrtA at 100 uM using 5-FAM/QXL 520 Sortase as substrate preincubated for 10 mins followed by substrate addition and measured every 5 mins for 60 mins by fluorescence assay
Outline: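 FRET kit assay: 2.5 µg/ml recombinant SrtA, 4 µM fluorescent peptide substrate, compound at 100 µM in 1% DMSO. Compound and enzyme added first, then substrate. Fluorescence (Ex/Em 490/520 nm) recorded every 5 min for 60 min. Substrate without enzyme served as negative control and 4-(hydroxymercuri)benzoic acid as positive control.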

Staphylococcus aureus [11] = experiment: Antibiofilm activity against Staphylococcus aureus ATCC 6538 incubated for 24 hrs by crystal violet-staining based assay; format: functional; outline: as §1
Staphylococcus aureus [12] = experiment: Antibiofilm activity against Staphylococcus aureus ATCC 25923 incubated for 24 hrs by crystal violet-staining based assay; format: functional; outline: as §1
Escherichia coli [13] = experiment: Antibiofilm activity against Escherichia coli ATCC 25922 incubated for 24 hrs by crystal violet-staining based assay; format: functional; outline: as §1
Staphylococcus aureus [14] = experiment: Antibiofilm activity against 24 hrs preformed biofilm of Staphylococcus aureus ATCC 25923 assessed as dispersion of bacteria incubated for 24 hrs by crystal violet-staining based assay; format: functional, organism-based; details: ATCC 25923, 24 h
Outline: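 Preformed biofilm: 0.5 McFarland suspension (2.5 µl) grown 24 h in TSB with 2% w/v glucose. Wells washed twice with PBS and refilled with fresh TSB, then compound added at graded concentrations starting at or above the planktonic MIC. Incubated a further 24 h at 37 °C, washed, heat-fixed 60 °C 1 h, 0.1% crystal violet 30 min, dye solubilized, A540. Percent inhibition versus untreated growth control; triplicate, repeated at least twice.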

Row | inhibition (Bacteria) | Compound | MBIC50 [1] [µM] | inhibition [1] | MIC (Staphylococcus aureus [2]) [µg/mL] | inhibition at 100 µg/mL (Pseudomonas aeruginosa [3]) [%] | inhibition at 100 µg/mL (Staphylococcus aureus [4]) [%] | MIC (Pseudomonas aeruginosa [5]) [µg/mL] | MIC (Escherichia coli [6]) [µg/mL] | MIC [7] [µg/mL] | inhibition at 100 µg/mL (Staphylococcus aureus [8]) [%] | inhibition at 100 µg/mL (Escherichia coli [9]) [%] | MIC (Staphylococcus aureus [10]) [µg/mL] | MBIC50 (Staphylococcus aureus [11]) [µM] | inhibition (Staphylococcus aureus [11]) | MBIC50 (Staphylococcus aureus [12]) [µM] | inhibition (Staphylococcus aureus [12]) | further results
1 | – | Br.Cn1cc(-c2nn3cc(-c4ccccc4)nc3s2)c2cc(Br)ccc21 | 21.6 | Dose-dependent effect | > 100 | < 15 | < 15 | > 100 | > 100 | > 100 | < 15 | < 15 | > 100 | – | – | – | – | –
2 | – | Cn1cc(-c2nn3cc(-c4ccccc4)nc3s2)c2cc(Cl)ccc21 | 36.5 | Dose-dependent effect | > 100 | < 15 | < 15 | > 100 | > 100 | > 100 | < 15 | < 15 | > 100 | – | – | – | – | –
3 | – | Br.COc1cccc(-c2cn3nc(-c4cn(C)c5ccc(Cl)cc45)sc3n2)c1 | 23.9 | Dose-dependent effect | > 100 | < 15 | < 15 | > 100 | > 100 | > 100 | < 15 | < 15 | > 100 | – | – | – | – | –
4 | inactive | Br.COc1ccc(OC)c(-c2cn3nc(-c4c[nH]c5ccc(Cl)cc45)sc3n2)c1 | 18.9 | Dose-dependent effect | > 100 | < 15 | – | > 100 | > 100 | > 100 | – | – | > 100 | 0.5 | Dose-dependent effect | 24.2 | Dose-dependent effect | MBIC90 (Staphylococcus aureus [11]): 16.2 µg/mL; MBIC50 (Escherichia coli [13]): 91.5 µM; inhibition (Escherichia coli [13]): Dose-dependent effect
5 | – | Cn1cc(-c2nn3cc(-c4ccc([N+](=O)[O-])cc4)nc3s2)c2cc(Cl)ccc21 | 78 | Dose-dependent effect | > 100 | < 15 | < 15 | > 100 | > 100 | > 100 | – | < 15 | > 100 | 33 | Dose-dependent effect | – | – | –
6 | inactive | Br.COc1ccc(OC)c(-c2cn3nc(-c4c[nH]c5ccccc45)sc3n2)c1 | 29.9 | Dose-dependent effect | > 100 | < 15 | – | > 100 | > 100 | > 100 | – | < 15 | > 100 | 18.5 | Dose-dependent effect | 1.2 | Dose-dependent effect | MBIC90 (Staphylococcus aureus [12]): 36.5 µg/mL; IC50 (Staphylococcus aureus [14]): 142 µg/mL
7 | inactive | Br.COc1cccc(-c2cn3nc(-c4cn(C)c5ccccc45)sc3n2)c1 | 41.9 | Dose-dependent effect | > 100 | < 15 | – | > 100 | > 100 | > 100 | – | < 15 | > 100 | 28 | Dose-dependent effect | 1.8 | Dose-dependent effect | MBIC90 (Staphylococcus aureus [12]): 23.3 µg/mL
8 | – | Cn1cc(-c2nn3cc(-c4ccc(F)cc4)nc3s2)c2cc(Cl)ccc21 | 17 | Dose-dependent effect | > 100 | < 15 | < 15 | > 100 | > 100 | > 100 | – | < 15 | > 100 | 50.4 | Dose-dependent effect | – | – | –
